Results on two compounds are retold here after PMC2810120 (Chemical biology & drug design, 2009).

pKd: −log10 of the molar value. Non-standard residues stand in square brackets, D forms with d. Residues, ends and D or L forms follow the SMILES beside them. *: point of attachment. pS = N[C@@H](COP(=O)(O)O)C(=O)O; pNA = O=[N+]([O-])c1ccc(N*)cc1

One data set has as its target human Pin1 (human) (UniProt Q13526). The data set is described as follows: NMR titration.
Another data set in a line: Plasma stability assay. The note with it: rat plasma, 37 °C, 20 μM, after 30 min. The data set is classed as in vitro ADME. The method, boiled down: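 Test compound at 20 μM final is incubated in fresh rat plasma at 37 °C. Samples are stopped at 0, 30 and 60 min with two volumes of methanol containing internal standard, then protein is precipitated and samples centrifuged for LC-MS. % parent remaining is taken against the 0 min sample from peak-area ratios to the internal standard. Run in duplicate with a plasma-labile positive control.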

Data set [1] can be described thus: Parallel artificial membrane permeation assay. The data set is classed as in vitro ADME. The note with it: 100 μM compound, pH 7.2, acceptor concentration after 8 h. Summed up: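 Lipid-impregnated hydrophobic filter (lipid applied in chloroform, solvent fully evaporated) separates donor from acceptor wells of phosphate buffer pH 7.2. Test compound is added at 100 μM to the donor side, with stock DMSO <5%. A membrane-free equilibrium well is run in parallel. Acceptor and equilibrium concentrations are measured by LC-MS AUC. % flux is the acceptor concentration after 8 h relative to the membrane-free reference well.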

Sequence of UniProt Q13526 (Q13526 whole entry): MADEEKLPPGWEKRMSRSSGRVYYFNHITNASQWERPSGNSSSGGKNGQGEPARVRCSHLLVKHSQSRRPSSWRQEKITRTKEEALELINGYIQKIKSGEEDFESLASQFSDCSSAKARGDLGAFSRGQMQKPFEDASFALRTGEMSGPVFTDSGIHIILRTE

As for Pintide (peptide), in the data set with human Pin1 (human), the pKd (in general, the Kd on a negative log10 scale, so that one unit is a factor of ten) was 3.49.
With `N=C(N)NCCC[C@H](NC(=O)[C@@H]1CCCN1C(=O)[C@H](COP(=O)(O)O)NC(=O)[C@H](Cc1ccc(O)cc1)NC(=O)[C@H](Cc1ccccc1)NC(=O)[C@@H](N)Cc1c[nH]c2ccccc12)C(=O)Nc1ccc([N+](=O)[O-])cc1` [Pintide] (H-WFY[pS]PR-pNA; N-terminus and C-terminus assumed), the plasma stability entry in the data set “Plasma stability assay” was “rapidly degraded”. Moreover, in data set [1], the “PAMPA FLUX (%)” value was determined as 14%.
